The structures appear in SMILES notation.

This series in a line: Measurement of phenolics in plasma. The format is in vivo. To be noted: 2 months old male mice fed diet containing 25% dried plum for 4 weeks. The method, boiled down:
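Male C57Bl/6 mice, 2 months old, fed control AIN-93G or diet with 25% test material for 4 weeks (n=8/group). At euthanasia, blood was drawn into lithium-heparin tubes and spun at 6500 rpm for 10 min at 4°C. Plasma was acidified 4:1 with 1% ascorbic acid in saline, purged with nitrogen and stored at −80°C. Quercetin glycosides and caffeic and gallic acid derivatives were profiled by LC/TOF-MS.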
For `COc1cc(CCC(=O)O)ccc1O[C@@H]1O[C@H](C(=O)O)[C@@H](O)[C@H](O)[C@H]1O` [Dihydroferulic acid 4-O-glucuronide], the “plasma concentration, CMin” value came to 3270 nM and the “plasma concentration, Caverage” value worked out at 4990 ± 440 nM.

For `COc1ccc(CCC(=O)O)cc1O[C@@H]1O[C@H](C(=O)O)[C@@H](O)[C@H](O)[C@H]1O` [Dihydroisoferulic acid 3-O-glucuronide], the “plasma concentration, CMin” value turned out to be 420 nM and the “plasma concentration, Caverage” value came out at 1390 ± 310 nM.

For `COc1cc(/C=C/C(=O)O)ccc1O[C@@H]1O[C@H](C(=O)O)[C@@H](O)[C@H](O)[C@H]1O` [Ferulic acid 4-O-glucuronide], the “plasma concentration, CMin” value was 1100 nM and the “plasma concentration, Caverage” value amounted to 3060 ± 450 nM.

On to `COc1ccc(/C=C/C(=O)O)cc1O[C@@H]1O[C@H](C(=O)O)[C@@H](O)[C@H](O)[C@H]1O` [Isoferulic acid 3-O-glucuronide], for which the “plasma concentration, CMin” value came to 20 nM and the “plasma concentration, Caverage” value turned out to be 800 ± 210 nM.

The values are drawn from PMC7413021 (The Journal of nutritional biochemistry, 2016).
